The list is not random: actives were taken first. Their share in the collection is about 2.7%.
PP1 inh: PP1-alpha phosphatase inhibitors, primary screen, counter-screen for PP5 inhibitor project, biochemical, fluorescence, OMFP substrate, single point; Serine/threonine-protein phosphatase PP1-alpha catalytic subunit (Homo sapiens), P62136; purified PP1alpha; inhibition, % at 6.7 µM; 320,000 tested, 0.9% active; AID 2235, 2010;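 active = inhibition above the mean inhibition of all tested compounds plus 3 SD, computed separately for each screening campaign, cut at about 15% in these data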
TPT1 inhibitor: Candida albicans TPT1 enzyme inhibitors, primary screen, biochemical, fluorescence polarization; 300,000 tested, 0.81% active; AID 1962, 2009; recombinant caTPT1, FP RNA substrate dephosphorylation; inhibition, % at 5 µM;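 active = inhibition above the mean of all tested compounds plus 3 SD, set per screening campaign, cut at about 24% in these data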;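 note: plate controls were DMSO alone for no effect and ferristatin control at 100 nM for full effect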
Rpn11 block: Rpn11 (PSMD14) deubiquitinase inhibitors, primary screen, biochemical, fluorescence polarization, uHTS; 26S proteasome non-ATPase regulatory subunit 14 (Homo sapiens), O00487; human 26S proteasome, Ub4-pepOG fluorescence polarization; 20S core pre-blocked with epoxomicin; inhibition, % at 20 µM; 360,000 tested, 0.59% active; AID 588493, 2011;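 active = inhibition at 20 µM, scaled to each plate's controls, above about 33%, limit read from the data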
CSN inh: inhibitors of CSN-mediated cullin deneddylation, primary screen, biochemical, fluorescence polarization, uHTS; 360,000 tested, 0.38% active; AID 651999, 2013; inhibition, % at 12.5 µM; Purified CSN, SCF-Nedd8-OG deneddylation; COP9 signalosome complex subunit 5 (Homo sapiens), Q92905;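 active = pattern-corrected inhibition above about 35%, with an unprinted fluorescence ratio check between 0.5 and 1.5, limit read from the data, passing the limit was not always enough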;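 note: 0% = enzyme with substrate and 100% = substrate without enzyme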
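Test system: Human Csn5 produced in HEK293T cells | Compound: 12.5 µM single point | Times: 90 min, room temperature | Signal: Fluorescence polarization readout | Read-out basis: % inhibition of substrate cleavage by Csn5 | Controls: no-enzyme wells high, enzyme-with-substrate wells low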
NadD inh: inhibitors of S. aureus NadD, primary screen, biochemical, colorimetric, uHTS; purified NadD enzyme, colorimetric absorbance read-out; AID 602399, 2012; 360,000 tested, 0.78% active; Nicotinate-nucleotide adenylyltransferase NadD (Staphylococcus aureus N315); inhibition, % at 20 µM; in the data active = inhibition above about 26%
HNF4A DNA FP: change in binding of human HNF4A to DNA, primary screen, biochemical, fluorescence polarization, FITC-DNA. 1 h. 360,000 tested, 0.3% active. activity change, % at 10 µM. AID 1224865, 2016; in the data active = activity change above about 30%, passing the limit was not always enough
PP1 confirm: PP1 phosphatase inhibitors, confirmation, biochemical, fluorescence, OMFP substrate, triplicate. shares compounds with PP1 inh. purified PP1alpha. inhibition, % at 6.7 µM. 1,900 tested, 52% active. AID 2358, 2010;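 active = mean PP1 inhibition above a set limit taken from the earlier primary screen, cut at about 15% in these data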
PP5 inh counter: PP5 phosphatase inhibition by PP1 hits, confirmation, counter-screen for PP1 inhibitor project, biochemical, fluorescence, triplicate; shares compounds with PP1 inh; purified PP5c, OMFP fluorescence; inhibition, % at 6.7 µM; 1,900 tested, 4% active;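 active = mean PP5 inhibition over triplicate wells above about 9.5% taken from the earlier PP1 screen, limit read from the data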
Target sequence (P53041 whole entry, looked up): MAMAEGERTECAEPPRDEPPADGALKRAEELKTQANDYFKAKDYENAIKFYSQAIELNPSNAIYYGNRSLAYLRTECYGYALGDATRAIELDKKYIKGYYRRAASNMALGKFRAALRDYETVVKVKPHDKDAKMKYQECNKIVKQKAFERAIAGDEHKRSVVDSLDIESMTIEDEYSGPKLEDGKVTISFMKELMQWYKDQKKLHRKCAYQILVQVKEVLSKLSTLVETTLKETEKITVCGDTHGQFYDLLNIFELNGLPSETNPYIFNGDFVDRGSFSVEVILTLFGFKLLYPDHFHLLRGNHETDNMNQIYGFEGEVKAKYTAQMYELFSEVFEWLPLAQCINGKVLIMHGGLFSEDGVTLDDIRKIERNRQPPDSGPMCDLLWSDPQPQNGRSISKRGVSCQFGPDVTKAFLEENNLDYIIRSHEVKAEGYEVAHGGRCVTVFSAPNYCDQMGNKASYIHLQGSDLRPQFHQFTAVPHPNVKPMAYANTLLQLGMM
Numbers without * were called inactive; nt = no result shown.

SMILES	PP1 inh	TPT1 inhibitor	Rpn11 block	CSN inh	NadD inh	HNF4A DNA FP	PP1 confirm	PP5 inh counter
O=S(=O)(Nc1nc2ccccc2s1)c1cc(F)ccc1F	-3	0	0	2	-3	3	nt	nt
CC(C)CS(=O)(=O)C1=NSC2=NC(=O)/C(=C\c3ccc(OC(=O)c4ccco4)cc3)C(=N)N21	-2	10	29	4	25	1	nt	nt
CCCCNc1c(-c2ccc(OC)c(SC3CCCCC3)c2)nc2cnccn12	26*	10	9	9	5	12	17*	4
Cc1cc(C)cc(SCc2noc(C(=O)NCCC(C)C)c2C(=O)NCCC(C)C)c1	-3	-1	4	-5	1	-3	nt	nt
O=C(Nc1ccc(Cl)c(C(F)(F)F)c1)C1Cc2c(-c3ccc4c(c3)OCO4)ccnc2O1 (centres undefined)	nt	nt	-2	-1	8	-1	nt	nt
COc1c(OC)c(O)c2c(=O)c(O)c(-c3ccccc3)oc2c1OC	18*	-3	-3	5	0	1	30*	-4
COC(=O)c1ccc(C2/C(=C(/O)c3ccc(OC(C)C)cc3)C(=O)C(=O)N2c2cc(C)on2)cc1 (centres undefined)	20*	-6	-2	1	18	-2	8	-5
S=C1NC[C@H](CC2CCCCC2)N1CCc1cccc2ccccc12	6	1	3	1	0	-5	nt	nt
Cc1ccc(C(c2cc(Cl)c3cccnc3c2O)N2CCN(C)CC2)cc1 (centres undefined)	27*	1	20	-2	5	2	11	-3
O=C(Nc1ccccc1N1CCN(C(=O)c2ccc(Cl)cc2)CC1)c1cc(Br)ccc1Cl	18*	3	3	3	10	-1	9	-3
O=C(NC(=S)Nc1nc(-c2ccccc2)cs1)c1cccnc1	2	23	-7	5	12	-4	nt	nt
CCCC1OC(c2cc3c(cc2Cl)OCO3)OCC1CC (centres undefined)	nt	nt	-2	0	2	-1	nt	nt
CCCCCCOc1ccc(/C(C)=N/NC2=NCCN2)cc1[N+](=O)[O-]	20*	-1	-2	-2	5	1	9	2
O=C(NCCC1CCCCN1S(=O)(=O)c1ccc(Cl)cc1)C(=O)NCc1ccncc1 (centres undefined)	31*	1	1	-1	-5	3	-3	1
COc1ccc(NC(=O)NNC(=O)COc2ccc3cc(Br)ccc3c2)c(OC)c1	20*	-6	-5	5	4	-1	23*	-6
COC(=O)C1=NN(c2ccc(C)cc2)C2C(=O)N(c3ccccc3OC)C(=O)C12 (centres undefined)	-3	0	-2	-3	1	7	nt	nt
O=C1OC(c2cccs2)=N/C1=C/c1ccc(-c2cccc(C(=O)O)c2)o1	nt	nt	32	28	9	-53	nt	nt
COc1ccc(C(NC(=O)c2cccnc2)c2cc(Cl)c3cccnc3c2O)cc1OC (centres undefined)	34*	-48	24	0	4	1	22*	-2
COc1ccc(/C(C)=N\NC(=O)CSc2nnc(C)s2)cc1	19*	-3	0	-7	-4	2	-3	-2
Cc1ccc(-c2ccc(SCC(=O)Nc3ccc4c(c3)OCCO4)nn2)cc1	38*	-2	2	-3	-1	6	-3	-2
C=CCn1c(SCc2ccc(C(=O)Nc3nccs3)cc2)nnc1-c1ccc(C)c(Cl)c1	18*	-4	8	-20	12	1	8	0
CC(C)C(=O)Nc1ccc(C(=O)c2ccccc2)cc1	-75	-2	-6	0	1	-1	-1	-3
Cc1cccc(C)c1NC(=O)CN(C)CC(=O)c1c(N)n(Cc2ccccc2)c(=O)n(C)c1=O	0	nt	0	-1	-3	-1	nt	nt
Nc1ncnc2c1ncn2[C@@H]1O[C@H](CNC(=O)[C@@H]2C[C@H](F)CN2)[C@@H](O)[C@H]1O	nt	nt	-3	-2	4	2	nt	nt
COc1ccc(NC(=O)C2(c3ccc(NC(=O)c4ccc(OC(C)=O)cc4)cc3)CCCC2)cc1	18*	1	-3	0	0	1	24*	-7
SMILES	PP1 inh	TPT1 inhibitor	Rpn11 block	CSN inh	NadD inh	HNF4A DNA FP	PP1 confirm	PP5 inh counter
CC1=NN(c2nc(-c3ccccc3)cs2)C(=O)C1	20*	5	12	3	11	-1	0	10*
O=C1CC(c2ccccc2)=NN1c1nc(-c2ccccc2)cs1	20*	-2	9	3	13	4	4	2
CC(C)C[C@H](NC(=O)c1[nH]cnc1C(=O)N[C@@H](C)c1ccccc1)C(=O)OCc1ccccc1	18*	-2	-2	-1	7	-7	15	5
Cc1ccc(S(=O)(=O)CCC(=O)NC2CCCC2)cc1	2	-3	-5	2	2	-3	nt	nt
CCn1c(SCC(=O)N2CCOCC2)nc2c([nH]c3ccccc32)c1=O	-2	4	4	2	-3	1	nt	nt
COc1cccc(-n2c(C)cc(/C=C3/C(=N)N4C(=NC3=O)SN=C4S(C)(=O)=O)c2C)c1	-1	20	33	15	20	18	nt	nt
CCCCC1=CC2=CC(=O)C(C)(OC(=O)CCC(=O)OC)C(=O)C2=CO1 (centres undefined)	8	9	nt	nt	nt	nt	nt	nt
Cc1ccc(C(C(=O)NC2CCCC2)N2CCCCC2)cc1 (centres undefined)	-3	-1	2	2	7	-1	nt	nt
CC(C)OC(=O)c1cc(C(=O)c2cc(F)ccc2O)coc1=N	1	0	-2	3	0	5	nt	nt
O=C(CN1C(=O)c2ccccc2C1=O)NC(Cc1ccccc1)C(=O)O (centres undefined)	nt	nt	-1	-2	-4	1	nt	nt
O=c1c2ccccc2nc(-c2ccccc2)n1O	-1	-4	-8	1	-4	-3	nt	nt

High-throughput results from PubChem.
